Experiments:
[1] = biological target: T1, Serine/threonine-protein kinase 3 (Homo sapiens) (UniProt Q13188); test: Inhibition of MST2 at 1 uM
T1 sequence (whole entry): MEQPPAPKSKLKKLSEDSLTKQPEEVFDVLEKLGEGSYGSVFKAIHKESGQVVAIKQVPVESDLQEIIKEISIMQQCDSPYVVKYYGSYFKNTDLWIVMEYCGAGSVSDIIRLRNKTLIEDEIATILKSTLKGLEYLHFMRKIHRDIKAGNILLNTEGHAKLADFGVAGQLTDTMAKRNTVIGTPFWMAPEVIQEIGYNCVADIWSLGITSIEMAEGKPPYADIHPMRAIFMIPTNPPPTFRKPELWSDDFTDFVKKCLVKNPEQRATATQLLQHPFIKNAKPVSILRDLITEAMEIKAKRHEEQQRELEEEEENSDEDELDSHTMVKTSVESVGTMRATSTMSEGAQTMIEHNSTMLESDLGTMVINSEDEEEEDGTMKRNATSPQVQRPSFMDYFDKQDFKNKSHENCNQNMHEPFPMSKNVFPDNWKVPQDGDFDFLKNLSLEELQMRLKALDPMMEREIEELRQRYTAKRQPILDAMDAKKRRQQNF

[2] = biological target: Serine/threonine-protein kinase PAK 1 (Homo sapiens) (UniProt Q13153); test: Inhibition of PAK1 at 1 uM
[3] = biological target: RAC-alpha serine/threonine-protein kinase (Homo sapiens) (UniProt P31749); test: Inhibition of AKT1 at 1 uM
In short: (§1)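 Ambit KINOMEscan screen at a single concentration across a 250–400 kinase panel, recorded as percent inhibition. Selectivity was expressed as S(90), the fraction of kinases inhibited >90%.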

[4] = biological target: Cyclin-dependent kinase 5 (Homo sapiens) (UniProt Q00535); test: Inhibition of CDK5 at 1 uM; in short: as §1
[5] = biological target: T2, Myotonin-protein kinase (Homo sapiens) (UniProt Q09013); test: Inhibition of DMPK at 1 uM
T2 sequence (whole entry): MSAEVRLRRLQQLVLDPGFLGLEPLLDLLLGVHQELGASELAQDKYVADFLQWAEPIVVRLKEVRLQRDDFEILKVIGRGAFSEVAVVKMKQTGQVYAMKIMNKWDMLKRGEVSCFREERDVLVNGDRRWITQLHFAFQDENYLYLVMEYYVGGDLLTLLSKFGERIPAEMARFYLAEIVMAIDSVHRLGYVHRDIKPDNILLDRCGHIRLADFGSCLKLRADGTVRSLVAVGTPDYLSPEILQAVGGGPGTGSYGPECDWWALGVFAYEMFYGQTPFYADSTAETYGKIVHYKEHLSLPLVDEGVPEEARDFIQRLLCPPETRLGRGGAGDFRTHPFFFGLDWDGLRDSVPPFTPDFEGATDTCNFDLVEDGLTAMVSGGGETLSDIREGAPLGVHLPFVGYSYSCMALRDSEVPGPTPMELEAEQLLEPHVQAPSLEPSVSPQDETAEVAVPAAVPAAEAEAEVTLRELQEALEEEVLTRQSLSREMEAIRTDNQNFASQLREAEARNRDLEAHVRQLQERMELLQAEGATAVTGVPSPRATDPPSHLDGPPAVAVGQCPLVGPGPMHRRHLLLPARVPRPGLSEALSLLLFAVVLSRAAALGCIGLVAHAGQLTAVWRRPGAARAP
In short: (§2)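 Single-concentration screen using Ambit Bioscience KINOMEscan technology across a panel of 250–400 kinases. Per-kinase inhibition from this screen was summarized as S(90), the fraction of kinases inhibited by more than 90%.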

[6] = biological target: Ephrin type-A receptor 2 (Homo sapiens) (UniProt P29317); test: Inhibition of EPHA2 at 1 uM; in short: as §2
[7] = biological target: T3, Homeodomain-interacting protein kinase 4 (Homo sapiens) (UniProt Q8NE63); test: Inhibition of HIPK4 at 1 uM
T3 sequence (whole entry): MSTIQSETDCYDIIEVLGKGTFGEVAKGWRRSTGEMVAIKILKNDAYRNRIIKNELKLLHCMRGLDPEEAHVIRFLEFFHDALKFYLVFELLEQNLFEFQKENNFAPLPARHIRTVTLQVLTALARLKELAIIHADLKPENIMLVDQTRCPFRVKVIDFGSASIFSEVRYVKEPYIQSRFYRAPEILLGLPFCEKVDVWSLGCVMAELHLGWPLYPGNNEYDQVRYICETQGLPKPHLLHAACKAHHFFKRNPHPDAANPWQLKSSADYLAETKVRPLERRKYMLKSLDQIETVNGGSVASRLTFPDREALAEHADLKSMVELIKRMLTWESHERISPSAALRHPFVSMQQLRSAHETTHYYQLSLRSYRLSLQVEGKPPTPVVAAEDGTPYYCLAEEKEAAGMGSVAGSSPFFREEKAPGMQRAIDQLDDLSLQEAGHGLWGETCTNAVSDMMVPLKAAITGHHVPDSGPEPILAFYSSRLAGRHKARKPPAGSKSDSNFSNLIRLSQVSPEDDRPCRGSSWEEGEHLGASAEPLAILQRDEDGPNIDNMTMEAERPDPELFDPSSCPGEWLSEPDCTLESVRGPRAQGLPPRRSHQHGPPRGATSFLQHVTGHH

Chain of RAC-alpha serine/threonine-protein kinase (Homo sapiens) (P31749 whole entry): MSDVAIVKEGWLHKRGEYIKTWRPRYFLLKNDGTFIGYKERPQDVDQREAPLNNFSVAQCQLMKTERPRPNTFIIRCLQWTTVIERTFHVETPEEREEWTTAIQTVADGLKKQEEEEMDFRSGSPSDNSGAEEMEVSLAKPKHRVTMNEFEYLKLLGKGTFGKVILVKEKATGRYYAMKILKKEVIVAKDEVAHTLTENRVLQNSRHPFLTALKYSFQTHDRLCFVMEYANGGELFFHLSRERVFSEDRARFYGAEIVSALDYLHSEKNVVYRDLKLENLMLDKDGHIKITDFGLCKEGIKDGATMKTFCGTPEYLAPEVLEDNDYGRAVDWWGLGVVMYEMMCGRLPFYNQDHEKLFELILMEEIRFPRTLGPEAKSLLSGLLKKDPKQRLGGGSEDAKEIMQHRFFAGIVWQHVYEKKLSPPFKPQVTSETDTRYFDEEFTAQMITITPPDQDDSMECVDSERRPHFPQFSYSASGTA
Chain of Ephrin type-A receptor 2 (Homo sapiens) (P29317 whole entry): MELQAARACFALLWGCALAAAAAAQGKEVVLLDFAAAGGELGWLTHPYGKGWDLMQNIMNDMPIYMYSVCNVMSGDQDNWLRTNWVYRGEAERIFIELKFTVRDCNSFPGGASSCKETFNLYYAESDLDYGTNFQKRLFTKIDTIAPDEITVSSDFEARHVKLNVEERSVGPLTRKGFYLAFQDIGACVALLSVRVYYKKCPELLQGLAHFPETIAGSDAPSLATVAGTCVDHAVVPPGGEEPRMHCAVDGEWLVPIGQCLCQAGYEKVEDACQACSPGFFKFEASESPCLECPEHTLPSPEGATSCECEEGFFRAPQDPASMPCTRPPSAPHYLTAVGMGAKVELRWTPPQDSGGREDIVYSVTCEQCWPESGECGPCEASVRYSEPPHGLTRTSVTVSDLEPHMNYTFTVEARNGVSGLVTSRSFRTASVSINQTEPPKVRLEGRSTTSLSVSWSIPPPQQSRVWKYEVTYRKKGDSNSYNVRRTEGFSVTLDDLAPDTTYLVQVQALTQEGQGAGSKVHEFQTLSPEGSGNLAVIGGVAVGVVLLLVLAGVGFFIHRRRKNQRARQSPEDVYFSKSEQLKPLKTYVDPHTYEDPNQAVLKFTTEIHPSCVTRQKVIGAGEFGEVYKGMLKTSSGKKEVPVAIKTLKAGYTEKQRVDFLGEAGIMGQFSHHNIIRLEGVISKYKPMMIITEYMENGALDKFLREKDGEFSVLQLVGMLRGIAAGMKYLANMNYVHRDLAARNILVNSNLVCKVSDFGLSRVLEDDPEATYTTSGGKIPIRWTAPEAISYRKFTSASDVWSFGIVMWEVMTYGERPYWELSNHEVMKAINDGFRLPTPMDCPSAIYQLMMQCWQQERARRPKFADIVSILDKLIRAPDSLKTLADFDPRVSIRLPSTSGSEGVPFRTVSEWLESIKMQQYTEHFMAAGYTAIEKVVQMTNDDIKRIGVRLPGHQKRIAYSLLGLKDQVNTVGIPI
Chain of Cyclin-dependent kinase 5 (Homo sapiens) (Q00535 whole entry, looked up): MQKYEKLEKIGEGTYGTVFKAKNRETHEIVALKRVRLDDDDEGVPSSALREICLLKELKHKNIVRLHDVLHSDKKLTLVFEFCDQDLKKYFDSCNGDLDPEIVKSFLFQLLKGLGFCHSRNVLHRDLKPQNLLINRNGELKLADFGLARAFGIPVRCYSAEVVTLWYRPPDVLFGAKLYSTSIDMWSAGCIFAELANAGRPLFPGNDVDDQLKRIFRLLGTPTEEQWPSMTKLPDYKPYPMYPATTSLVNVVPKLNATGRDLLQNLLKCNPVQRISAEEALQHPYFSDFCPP
Chain of Serine/threonine-protein kinase PAK 1 (Homo sapiens) (Q13153 whole entry): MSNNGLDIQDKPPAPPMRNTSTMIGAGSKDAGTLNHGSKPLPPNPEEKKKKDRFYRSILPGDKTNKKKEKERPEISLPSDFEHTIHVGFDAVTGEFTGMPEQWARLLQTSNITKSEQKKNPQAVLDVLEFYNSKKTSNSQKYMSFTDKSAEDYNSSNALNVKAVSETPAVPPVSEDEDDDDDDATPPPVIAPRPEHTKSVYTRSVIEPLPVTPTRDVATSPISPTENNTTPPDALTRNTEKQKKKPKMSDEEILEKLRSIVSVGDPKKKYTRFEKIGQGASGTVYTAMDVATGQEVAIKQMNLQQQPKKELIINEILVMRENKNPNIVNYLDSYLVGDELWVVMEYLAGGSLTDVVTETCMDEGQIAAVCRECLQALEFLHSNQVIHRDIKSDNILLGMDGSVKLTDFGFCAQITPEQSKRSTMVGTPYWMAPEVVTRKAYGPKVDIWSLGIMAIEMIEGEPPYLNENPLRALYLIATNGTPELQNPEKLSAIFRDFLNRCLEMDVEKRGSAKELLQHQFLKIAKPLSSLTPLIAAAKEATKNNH

Row | inhibition [1] [%] | inhibition [2] [%] | inhibition [3] [%] | inhibition [4] [%] | inhibition [5] [%] | inhibition [6] [%] | inhibition [7] [%] | SMILES
1 | < 50 | < 50 | < 50 | < 50 | < 50 | < 50 | < 50 | CN1CCN(c2ccc(-c3cnc4c(c3)N(Cc3cc(Cl)ccc3C(F)(F)F)CCN4)cn2)CC1
2 | – | < 50 | < 50 | < 50 | < 50 | < 50 | – | O=C(O)c1ccc(-c2cnc3c(c2)N(Cc2cc(Cl)ccc2C(F)(F)F)CCN3)cc1
3 | – | < 50 | < 50 | < 50 | < 50 | < 50 | – | O=C(c1ccc(-c2cnc3c(c2)N(Cc2cc(Cl)ccc2C(F)(F)F)CCN3)cc1)N1CCC(N2CCCC2)CC1
4 | – | < 50 | < 50 | < 50 | < 50 | < 50 | – | COC1CCN(C(=O)c2ccc(-c3cnc4c(c3)N(Cc3cc(Cl)ccc3C(F)(F)F)CCN4)cc2)CC1
5 | 97 | < 50 | < 50 | < 50 | < 50 | < 50 | < 50 | FC(F)(F)c1ccc(Cl)cc1CN1CCNc2ncc(-c3ccnc(N4CCNCC4)c3)cc21
6 | 88 | < 50 | < 50 | < 50 | < 50 | < 50 | < 50 | CC(=O)N1CCN(c2cc(-c3cnc4c(c3)N(Cc3cc(Cl)ccc3C(F)(F)F)CCN4)ccn2)CC1
7 | < 50 | < 50 | < 50 | < 50 | < 50 | < 50 | < 50 | CN1CCN(c2ccc(-c3cnc4c(c3)N(Cc3cc(F)ccc3F)CCN4)cn2)CC1
8 | < 50 | < 50 | < 50 | < 50 | < 50 | < 50 | < 50 | CN1CCN(c2ccc(-c3cnc4c(c3)N(Cc3c(F)ccc(F)c3Cl)CCN4)cn2)CC1
9 | – | < 50 | < 50 | < 50 | < 50 | < 50 | – | O=C(c1ccc(-c2cnc3c(c2)N(Cc2cc(Cl)ccc2C(F)(F)F)CCN3)cc1)N1CCCCC1
10 | < 50 | < 50 | < 50 | < 50 | < 50 | < 50 | < 50 | CN1CCN(c2ccc(-c3cnc4c(c3)N(Cc3cc(Cl)ccc3Cl)CCN4)cn2)CC1

Source: ChEMBL document CHEMBL1165965, “Synthesis and structure-activity relationships of 1,2,3,4-tetrahydropyrido[2,3-b]pyrazines as potent and selective inhibitors of the anaplastic lymphoma kinase” (Bioorg Med Chem, 2010)
